The values below come from ChEMBL document CHEMBL1629465, “Efficient synthesis of novel 1,2,4-triazole fused acyclic and 21-28 membered macrocyclic and/or lariat macrocyclic oxaazathia crown compounds with potential antimicrobial activity” (2010).

In the first assay the test system is Escherichia coli. Description: Antimicrobial activity against Escherichia coli RCMB 103001 at 5 mg/ml by agar diffusion technique. Format: functional. The note with it: read-out: DIZ. In outline:
(§1)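 Agar well diffusion. Test compounds and reference standard drugs were diluted to 5.0, 2.5 and 1.0 mg/mL and applied to 0.6 cm wells. Inhibition zone beyond the control was scored as 0 (no inhibition), + (0.1–0.5 cm), ++ (0.6–1.0 cm) or +++ (1.0–1.5 cm).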
For orientation: In agar diffusion tests the substance spreads into inoculated agar from a disc or well.
In the case of `C1=N\n2c(nnc2-c2cccnc2)SCCCCSc2nnc(-c3cccnc3)n2/N=C\c2ccccc2OCCOCCOCCOc2ccccc2/1`, the zone of inhibition at 5000 µg/mL is 1 mm.

Another assay concerns Bacillus subtilis. The assay is described as follows: Antimicrobial activity against Bacillus subtilis RCMB 101001 at 5 mg/ml by agar diffusion technique. Format: functional. The note with it: read-out: DIZ. In outline: as §1
Regarding `C1=N\n2c(nnc2-c2cccnc2)SCCCCSc2nnc(-c3cccnc3)n2/N=C\c2ccccc2OCCOCCOCCOc2ccccc2/1`, the zone of inhibition at 5000 µg/mL is 0 mm.

The subject of the next assay is Penicillium italicum. Description: Antimicrobial activity against Penicillium italicum RCMB 001018 at 5 mg/ml by agar diffusion technique. In kind it is functional. As to conditions: read-out: DIZ. In outline: as §1
In the case of `C1=N\n2c(nnc2-c2cccnc2)SCCCCSc2nnc(-c3cccnc3)n2/N=C\c2ccccc2OCCOCCOCCOc2ccccc2/1`, the zone of inhibition at 5000 µg/mL was found to be 0 mm.

The next assay has as its system Candida albicans. The assay is described as follows: Antimicrobial activity against Candida albicans RCMB 005003 at 1 mg/ml by agar diffusion technique. In kind it is functional. The note with it: read-out: DIZ. The essentials: as §1
In the case of `C1=N\n2c(nnc2-c2cccnc2)SCCCCSc2nnc(-c3cccnc3)n2/N=C\c2ccccc2OCCOCCOCCOc2ccccc2/1`, the zone of inhibition at 1000 µg/mL amounted to 0 mm.

Another assay deals with Bacillus subtilis. Description: Antimicrobial activity against Bacillus subtilis RCMB 101001 at 2.5 mg/ml by agar diffusion technique. Format: functional. The note with it: read-out: DIZ. In outline:
as §1
`C1=N\n2c(nnc2-c2cccnc2)SCCCCSc2nnc(-c3cccnc3)n2/N=C\c2ccccc2OCCOCCOCCOc2ccccc2/1`: the zone of inhibition at 2500 µg/mL was 0 mm.

A further assay deals with Staphylococcus aureus. The assay is described as follows: Antimicrobial activity against Staphylococcus aureus RCMB 106001 at 5 mg/ml by agar diffusion technique. In kind it is functional. As to conditions: read-out: DIZ. In outline:
as §1
Consider `C1=N\n2c(nnc2-c2cccnc2)SCCCCSc2nnc(-c3cccnc3)n2/N=C\c2ccccc2OCCOCCOCCOc2ccccc2/1`, for which the zone of inhibition at 5000 µg/mL came out at 1 mm.

For a further assay, the system named is Bacillus subtilis. Description: Antimicrobial activity against Bacillus subtilis RCMB 101001 at 1 mg/ml by agar diffusion technique. In kind it is functional. As to conditions: read-out: DIZ. In outline: as §1
As to `C1=N\n2c(nnc2-c2cccnc2)SCCCCSc2nnc(-c3cccnc3)n2/N=C\c2ccccc2OCCOCCOCCOc2ccccc2/1`, the zone of inhibition at 1000 µg/mL was found to be 0 mm.

In a further assay the test system is Aspergillus fumigatus. The assay is described as follows: Antimicrobial activity against Aspergillus fumigatus RCMB 002008 at 5 mg/ml by agar diffusion technique. In kind it is functional. The note with it: read-out: DIZ. The essentials: as §1
On to `C1=N\n2c(nnc2-c2cccnc2)SCCCCSc2nnc(-c3cccnc3)n2/N=C\c2ccccc2OCCOCCOCCOc2ccccc2/1`, for which the zone of inhibition at 5000 µg/mL is 0 mm.

A further assay deals with Syncephalastrum racemosum. The assay is described as follows: Antimicrobial activity against Syncephalastrum racemosum RCMB 016001 at 5 mg/ml by agar diffusion technique. In kind it is functional. The note with it: read-out: DIZ. In outline: as §1
As for `C1=N\n2c(nnc2-c2cccnc2)SCCCCSc2nnc(-c3cccnc3)n2/N=C\c2ccccc2OCCOCCOCCOc2ccccc2/1`, the zone of inhibition at 5000 µg/mL came out at 1 mm.

In another assay the test system is Syncephalastrum racemosum. Description: Antimicrobial activity against Syncephalastrum racemosum RCMB 016001 at 1 mg/ml by agar diffusion technique. As to conditions: read-out: DIZ. In kind it is functional. The essentials:
as §1
`C1=N\n2c(nnc2-c2cccnc2)SCCCCSc2nnc(-c3cccnc3)n2/N=C\c2ccccc2OCCOCCOCCOc2ccccc2/1`: the zone of inhibition at 1000 µg/mL came to 0 mm.

A further assay concerns Pseudomonas aeruginosa. Description: Antimicrobial activity against Pseudomonas aeruginosa RCMB 102002 at 1 mg/ml by agar diffusion technique. In kind it is functional. The note with it: read-out: DIZ. The essentials:
as §1
Turning to `C1=N\n2c(nnc2-c2cccnc2)SCCCCSc2nnc(-c3cccnc3)n2/N=C\c2ccccc2OCCOCCOCCOc2ccccc2/1`, the zone of inhibition at 1000 µg/mL worked out at 0 mm.

A further assay deals with Syncephalastrum racemosum. Description: Antimicrobial activity against Syncephalastrum racemosum RCMB 016001 at 2.5 mg/ml by agar diffusion technique. In kind it is functional. As to conditions: read-out: DIZ. The essentials: as §1
For the compound `C1=N\n2c(nnc2-c2cccnc2)SCCCCSc2nnc(-c3cccnc3)n2/N=C\c2ccccc2OCCOCCOCCOc2ccccc2/1`, the zone of inhibition at 2500 µg/mL is 0 mm.

In another assay the test system is Aspergillus fumigatus. Description: Antimicrobial activity against Aspergillus fumigatus RCMB 002008 at 2.5 mg/ml by agar diffusion technique. In kind it is functional. As to conditions: read-out: DIZ. The essentials: as §1
`C1=N\n2c(nnc2-c2cccnc2)SCCCCSc2nnc(-c3cccnc3)n2/N=C\c2ccccc2OCCOCCOCCOc2ccccc2/1`: the zone of inhibition at 2500 µg/mL stood at 0 mm.

The next assay relates to Candida albicans. The assay is described as follows: Antimicrobial activity against Candida albicans RCMB 005003 at 2.5 mg/ml by agar diffusion technique. Format: functional. As to conditions: read-out: DIZ. In outline:
as §1
With `C1=N\n2c(nnc2-c2cccnc2)SCCCCSc2nnc(-c3cccnc3)n2/N=C\c2ccccc2OCCOCCOCCOc2ccccc2/1`, the zone of inhibition at 2500 µg/mL is 0 mm.

A further assay relates to Candida albicans. Description: Antimicrobial activity against Candida albicans RCMB 005003 at 5 mg/ml by agar diffusion technique. The note with it: read-out: DIZ. In kind it is functional. In outline: as §1
Regarding `C1=N\n2c(nnc2-c2cccnc2)SCCCCSc2nnc(-c3cccnc3)n2/N=C\c2ccccc2OCCOCCOCCOc2ccccc2/1`, the zone of inhibition at 5000 µg/mL was found to be 0 mm.

The subject of the next assay is Penicillium italicum. The assay is described as follows: Antimicrobial activity against Penicillium italicum RCMB 001018 at 2.5 mg/ml by agar diffusion technique. The note with it: read-out: DIZ. In kind it is functional. In outline:
as §1
As for `C1=N\n2c(nnc2-c2cccnc2)SCCCCSc2nnc(-c3cccnc3)n2/N=C\c2ccccc2OCCOCCOCCOc2ccccc2/1`, the zone of inhibition at 2500 µg/mL is 0 mm.

The subject of another assay is Aspergillus fumigatus. Description: Antimicrobial activity against Aspergillus fumigatus RCMB 002008 at 1 mg/ml by agar diffusion technique. Format: functional. As to conditions: read-out: DIZ. In outline: as §1
With `C1=N\n2c(nnc2-c2cccnc2)SCCCCSc2nnc(-c3cccnc3)n2/N=C\c2ccccc2OCCOCCOCCOc2ccccc2/1`, the zone of inhibition at 1000 µg/mL is 0 mm.

The next assay deals with Escherichia coli. The assay is described as follows: Antimicrobial activity against Escherichia coli RCMB 103001 at 1 mg/ml by agar diffusion technique. In kind it is functional. The note with it: read-out: DIZ. The essentials: as §1
As for `C1=N\n2c(nnc2-c2cccnc2)SCCCCSc2nnc(-c3cccnc3)n2/N=C\c2ccccc2OCCOCCOCCOc2ccccc2/1`, the zone of inhibition at 1000 µg/mL amounted to 0 mm.

Another assay relates to Pseudomonas aeruginosa. The assay is described as follows: Antimicrobial activity against Pseudomonas aeruginosa RCMB 102002 at 2.5 mg/ml by agar diffusion technique. Format: functional. As to conditions: read-out: DIZ. The essentials: as §1
For `C1=N\n2c(nnc2-c2cccnc2)SCCCCSc2nnc(-c3cccnc3)n2/N=C\c2ccccc2OCCOCCOCCOc2ccccc2/1`, the zone of inhibition at 2500 µg/mL worked out at 1 mm.

For the next assay, the system named is Escherichia coli. Description: Antimicrobial activity against Escherichia coli RCMB 103001 at 2.5 mg/ml by agar diffusion technique. In kind it is functional. The note with it: read-out: DIZ. In outline: as §1
Take `C1=N\n2c(nnc2-c2cccnc2)SCCCCSc2nnc(-c3cccnc3)n2/N=C\c2ccccc2OCCOCCOCCOc2ccccc2/1`: the zone of inhibition at 2500 µg/mL came out at 1 mm.

A further assay concerns Pseudomonas aeruginosa. The assay is described as follows: Antimicrobial activity against Pseudomonas aeruginosa RCMB 102002 at 5 mg/ml by agar diffusion technique. Format: functional. The note with it: read-out: DIZ. In outline: as §1
In the case of `C1=N\n2c(nnc2-c2cccnc2)SCCCCSc2nnc(-c3cccnc3)n2/N=C\c2ccccc2OCCOCCOCCOc2ccccc2/1`, the zone of inhibition at 5000 µg/mL came to 1 mm.

The next assay relates to Penicillium italicum. Description: Antimicrobial activity against Penicillium italicum RCMB 001018 at 1 mg/ml by agar diffusion technique. Format: functional. As to conditions: read-out: DIZ. In outline:
as §1
For the compound `C1=N\n2c(nnc2-c2cccnc2)SCCCCSc2nnc(-c3cccnc3)n2/N=C\c2ccccc2OCCOCCOCCOc2ccccc2/1`, the zone of inhibition at 1000 µg/mL amounted to 0 mm.

In the next assay the test system is Staphylococcus aureus. Description: Antimicrobial activity against Staphylococcus aureus RCMB 106001 at 1 mg/ml by agar diffusion technique. As to conditions: read-out: DIZ. Format: functional. In outline:
as §1
`C1=N\n2c(nnc2-c2cccnc2)SCCCCSc2nnc(-c3cccnc3)n2/N=C\c2ccccc2OCCOCCOCCOc2ccccc2/1`: the zone of inhibition at 1000 µg/mL turned out to be 0 mm.

For another assay, the system named is Staphylococcus aureus. The assay is described as follows: Antimicrobial activity against Staphylococcus aureus RCMB 106001 at 2.5 mg/ml by agar diffusion technique. In kind it is functional. The note with it: read-out: DIZ. In outline:
as §1
On to `C1=N\n2c(nnc2-c2cccnc2)SCCCCSc2nnc(-c3cccnc3)n2/N=C\c2ccccc2OCCOCCOCCOc2ccccc2/1`, for which the zone of inhibition at 2500 µg/mL amounted to 0 mm.
